Compound activity (PubChem)
A selection: hits, their analogues and other compounds. The true share with any hit is near 3.8%.
Exocytosis inh: blocks lytic granule exocytosis; TALL-104 LAMP-1 surface exposure, flow cytometry; cells stimulated with thapsigargin and PMA; inhibition, % at 10 µM; actives 0.66% (n = 360,000); AID 651702;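 active = inhibition above about 55%, limit read from the data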
V-ATPase pH: regulators of yeast V-ATPase proton transport. S. cerevisiae, pHLuorin cytosolic pH fluorescence. response, % at 10 µM. actives 0.37% (n = 350,000). AID 504577; in the data active = response mostly above about 7.3%, no sharp cut-off; inactive = mostly below about 5.4%; also: actives read high
T cell HTS: modulates CD8 T cell binding to vesicles. 2C CD8+ T cell-vesicle binding, flow cytometry; active compounds read low. response (vesicle binding), % at 7 µM. actives 0.068% (n = 330,000);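 active = response, share of CD8 T cells binding vesicles, and their 90th percentile fluorescence all below set limits, cut at about 80% in these data, passing the limit was not always enough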;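 also: values below 100% mean blocked vesicle binding to the CD8+ T cells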
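Benchmarks: naked versus QL9-loaded vesicles / Assay system: purified 2C TCR transgenic mouse naive CD8+ T cells / Technique: high-throughput flow cytometry with anti-B7-1 and anti-CD8 staining / Timing: Cell–vesicle co-incubation 1.5 h at 37 °C, staining 20 min on ice / Read-out: percent CD8+ FL2 mean versus row control / Probe or stimulus: QL9-loaded Drosophila micro-vesicles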
Beta2AR agonist: activates human beta-2 adrenergic receptor causing internalization. P07550. actives 0.43% (n = 340,000). response, % (concentration not given with the values). AID 504454. Am2.2-beta2AR cells, FAP receptor internalization, flow cytometry;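 active = response above a set limit, near 3 SD of response in nonfluorescent compounds, cut at about 42% in these data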
Target sequence (P07550 whole entry, looked up): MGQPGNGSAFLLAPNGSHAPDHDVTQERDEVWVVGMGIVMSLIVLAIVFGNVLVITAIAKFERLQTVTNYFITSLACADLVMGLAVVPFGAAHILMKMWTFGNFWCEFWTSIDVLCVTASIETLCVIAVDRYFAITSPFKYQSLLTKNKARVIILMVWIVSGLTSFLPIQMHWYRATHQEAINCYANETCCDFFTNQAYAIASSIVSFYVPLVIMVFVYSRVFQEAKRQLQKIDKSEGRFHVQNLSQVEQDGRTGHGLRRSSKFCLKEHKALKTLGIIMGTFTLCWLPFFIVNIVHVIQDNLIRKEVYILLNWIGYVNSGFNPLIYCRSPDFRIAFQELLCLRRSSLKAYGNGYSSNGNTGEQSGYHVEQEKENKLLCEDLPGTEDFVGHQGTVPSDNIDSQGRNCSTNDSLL
rCAG binder: binds r(CAG) RNA repeats. r(CAG) RNA repeat, TO-PRO-1 dye displacement fluorescence. inhibition, % at 3 µM. actives 1.3% (n = 370,000). AID 651821;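 active = inhibition above the plate cutoff, the mean of all test compounds on that plate plus 3 SD, cut at about 35% in these data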;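 also: higher means more dye released from RNA so lower well fluorescence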
MPTP inh: inhibitors of mitochondrial permeability transition pore; AID 602449; isolated mouse mitochondria, Ca2+ swelling absorbance, 30 min; inhibition, % at 10 µM; actives 1.4% (n = 360,000);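 active = inhibition of 50% or more, scaled per plate between neutral and stimulator controls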
Exocytosis CP01: blocks lytic granule exocytosis. inhibition, % at 10 µM. TALL-104 cells, LAMP-1 externalization, flow cytometry; stimulated with PMA plus thapsigargin. actives 11% (n = 1,500). shares compounds with Exocytosis inh; in the data active = inhibition above about 60%
Hits are given with their value; . = inactive; / = no result shown.

SMILES | Exocytosis inh | V-ATPase pH | T cell HTS | Beta2AR agonist | rCAG binder | MPTP inh | Exocytosis CP01
CCN1CCCCC(NC(=O)c2ccc(Cl)cc2Cl)C1=O (stereo not drawn) | / | / | / | / | . | / | /
CCOc1ccc2c(c1)nc(SCC(=O)c1ccc(Br)s1)n2C | 103.2 | . | . | . | . | . | .
O=C1Nc2ccc(Br)cc2/C1=C/C(=O)c1ccccc1 | 73 | . | / | . | . | . | 83
CN[C@H]1C[C@H]2c3[nH]c4c(-c5cccc(C)c5)cccc4c3CCN2C[C@H]1[C@H](C)O | / | / | / | / | . | / | /
CC(NC(=O)C1CCN(S(=O)(=O)c2cc([N+](=O)[O-])ccc2Cl)CC1)c1ccccc1 (stereo not drawn) | . | . | . | . | . | . | /
CCCCCCCCN1C(=O)[C@H](CC(=O)NCCCOCCCC)C[C@@]2(C(=O)OCC)CCCC=C12 | 75.9 | / | / | / | . | . | .
COc1ccc2nc3ccccc3nc2c1N | 82.1 | . | . | . | . | . | .
COc1ccccc1C(=O)Nc1cccc2cccnc12 | 56.1 | . | . | . | . | . | .
O=C1C(=O)N(Cc2cccs2)c2ccccc21 | 62.2 | . | . | . | . | . | .
C[C@@H]1C[C@H](O)CCCCCC(=O)Cc2cc(O)cc(O)c2C(=O)O1 | / | / | / | / | . | / | /
O=C(c1ccccn1)N1N=C2/C(=C/c3ccc(F)cc3)CCCC2C1c1ccc(F)cc1 (stereo not drawn) | . | . | . | . | . | . | /
CCCc1ccc(S(=O)(=O)N(C)S(=O)(=O)c2ccc(F)cc2)cc1 | 69.8 | . | . | . | . | . | .
CCCS(=O)(=O)NC(=O)C1(C)CCCN(C(=O)COc2ccc(Cl)cc2Cl)C1 (stereo not drawn) | . | / | / | / | . | . | /
C(=N\Nc1nc2ccccc2[nH]1)/c1cccs1 | . | . | . | . | . | . | /
CCOC(=O)c1cccc(-c2cc(C(C)=O)c3n(c2=O)CCC3)c1 | / | / | / | / | . | / | /
C[C@H]1COc2cc(Br)ccc2S(=O)(=O)N1Cc1cn(Cc2ccc(Br)cc2)nn1 | / | / | / | / | . | / | /
COC(=O)C1=C(C)N(C)C(=NCc2ccc3c(c2)OCO3)NC1c1cccc(C(F)(F)F)c1 (stereo not drawn) | / | / | / | / | . | / | /
CCOC(=O)c1c(CSc2cccs2)n(C)c2cc(Br)c(O)c(CN(C)C)c12 | 90 | . | . | . | . | . | .
O=C1CCC(=O)N1Cc1c(Cl)cccc1Cl | . | . | . | . | . | . | /
CC(C)CNC(=O)OCc1cn(Cc2ccccc2F)nn1 | / | / | / | / | . | / | /
COc1ccc(N2C(=O)CC(Sc3n[nH]c(-c4ccccc4)n3)C2=O)cc1 (stereo not drawn) | 88 | . | . | . | . | . | 85
CCCCN(CCO)c1ncnc2sc(-c3ccccc3)cc12 | 92 | . | . | . | . | . | .
COc1ccc(OCC(=O)Nc2cc(OC)ccc2N2CCCCC2)cc1 | 67 | . | . | . | . | . | .
CC(C)(C)S(=O)N1Cc2cc(C(=O)N[C@@H]3CCN(Cc4ccccc4)C3)nc(-c3cccc(-c4cc5ccccc5o4)c3)c2[C@@H]1CCO (stereo partly drawn) | 63.2 | / | / | / | . | . | .
C[C@H](O)[C@@H]1CN2CCc3c([nH]c4c(-c5ccc6c(c5)OCO6)cccc34)[C@@H]2C[C@@H]1N(C)C(=O)c1ccccc1F | / | / | / | / | . | / | /
CCN(Cc1cn(Cc2ccc(C)cc2)nn1)S(=O)(=O)c1ccccc1Br | / | / | / | / | . | / | /
COc1ccccc1NC(=O)CNC(c1ccccc1)c1ccccc1 | 76.6 | . | . | . | . | . | .
COc1ccc(OCC(O)Cn2c(=N)n(Cc3ccccc3)c3ccccc32)cc1 (stereo not drawn) | . | . | . | . | . | . | /
COc1ccc(CCN(C)C(=O)CSc2ncnc3sccc23)cc1OC | 77 | . | . | . | . | . | .
CC(NC(=O)CCC(=O)c1ccc(F)cc1)C1CC2CCC1C2 (stereo not drawn) | 104 | . | . | . | . | . | .
